High-throughput results deposited in PubChem BioAssay by several laboratories.
Hits are enriched below; roughly 1.4% of the tested compounds scored in any of these assays.
CAL PDZ FP-1 = inhibitors of human CAL PDZ peptide binding; purified CAL PDZ, TMR-peptide fluorescence polarization, 1 h; inhibition, % at 24.9 µM; actives 0.92% (n = 300,000);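 active = mean inhibition of at least 30% with at least half of replicates also reaching 30%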;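 also: 0% = DMSO neutral control and 100% = excess unlabeled competitor peptide PRC23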
CDK5 p35 inh = CDK5/p35 (human) kinase inhibition. Recombinant CDK5/p35, ADP-Glo luminescence, 60 min. inhibition, % at 10 µM. actives 0.01% (n = 330,000);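 active = highest replicate inhibition of at least 50% and at least 75% of replicates reaching 50%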;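 also: plate controls were DMSO neutral control for no effect and GW8510 at 10 µM for full effect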
Target sequence (Q00535 whole entry, looked up): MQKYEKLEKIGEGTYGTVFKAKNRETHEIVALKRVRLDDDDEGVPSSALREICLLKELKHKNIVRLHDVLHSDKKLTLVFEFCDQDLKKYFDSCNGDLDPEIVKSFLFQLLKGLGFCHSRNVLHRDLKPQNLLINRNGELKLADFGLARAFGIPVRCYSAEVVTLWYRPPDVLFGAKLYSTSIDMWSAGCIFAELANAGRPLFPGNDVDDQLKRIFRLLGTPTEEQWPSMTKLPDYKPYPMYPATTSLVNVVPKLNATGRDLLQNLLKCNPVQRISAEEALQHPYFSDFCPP
Target sequence (Q15078 whole entry, looked up): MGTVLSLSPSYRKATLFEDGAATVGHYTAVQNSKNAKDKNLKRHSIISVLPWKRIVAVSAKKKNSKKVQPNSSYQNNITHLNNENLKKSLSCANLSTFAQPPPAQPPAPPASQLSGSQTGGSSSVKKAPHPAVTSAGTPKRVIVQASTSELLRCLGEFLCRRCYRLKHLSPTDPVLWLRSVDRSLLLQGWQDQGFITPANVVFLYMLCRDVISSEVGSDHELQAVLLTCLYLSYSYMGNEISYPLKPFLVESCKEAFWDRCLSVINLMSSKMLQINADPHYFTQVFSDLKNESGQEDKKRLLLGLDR
TbMetRS inhib = Trypanosoma brucei MetRS inhibition; purified T. brucei MetRS, ATP depletion, Kinase-Glo luminescence; inhibition, % at 11.9 µM; actives 0.4% (n = 360,000);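 active = inhibition above a per-plate cutoff of the control wells' mean inhibition plus 3 SD, cut at about 5.5% in these data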;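 also: 0% = DMSO wells median and 100% = median of wells with control inhibitor compound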
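Test system: purified T. brucei MetRS enzyme. Also added: ATP, methionine and E. coli bulk tRNA substrates. Compound: 11.9 µM single point. Schedule: 15 min enzyme-compound preincubation, 2 h reaction, 10 min detection, 25 °C. Signal: luciferase luminescence of residual ATP, Kinase-Glo. Evaluation: percent inhibition versus plate control medians. Controls: DMSO wells, low control.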
CAL PDZ FP-2 = human CAL PDZ-peptide interaction inhibition; purified CAL PDZ, TMR-peptide fluorescence polarization, 1 h; inhibition, % at 20 µM; actives 0.02% (n = 330,000);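 active = highest replicate inhibition of at least 40%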;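 also: plate controls were DMSO neutral control wells for no effect and unlabeled competitor peptide control wells for full effect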
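Material – purified CerCALP PDZ construct · Detection – FP readout, S and P plane fluorescence · Measure – percent inhibition from loss of millipolarization · Controls – unlabelled peptide for full inhibition, DMSO wells as neutral · Probe or stimulus – TMR-labelled reporter peptide T*-PRC34 bound in PDZ groove · Times – 1 h at RT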
PvdQ acylase = P. aeruginosa PvdQ acylase inhibition; purified PvdQ acylase, fluorescence plate reader; AID 488965; inhibition, % at 10 µM; actives 0.063% (n = 340,000); in the data active = inhibition above about 30%, passing the limit was not always enough;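 also: 0% = vehicle neutral wells and 100% = reference inhibitor wells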
Dyrk1A ADPGlo = inhibitors of rat Dyrk1A kinase | ADP-Glo luminescence, NFATc1 peptide | inhibition, % at 12.5 µM | actives 0.43% (n = 310,000); in the data active = inhibition above about 50%;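 also: plate controls were vehicle with enzyme for no effect and no enzyme for full effect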
Active calls of the source: *; / = no result shown.

SMILES | CAL PDZ FP-1 | CDK5 p35 inh | TbMetRS inhib | CAL PDZ FP-2 | PvdQ acylase | Dyrk1A ADPGlo
Cc1ccc(C)c(N(CC(=O)N2CCCCCC2)S(C)(=O)=O)c1 | / | -1.3 | -0.2 | -0.7 | -7.4 | -2.0
CCc1nc2c(OCc3ccc(OC(F)F)cc3)cccn2c1N(C)C(=O)c1ccc(OC)cc1 | / | / | 0.0 | / | / | /
ClC1=CN(C2=NCCC2)CC1 | / | / | -1.0 | / | / | /
COc1ccc(CN2CCC(n3nccc3NC(=O)C3CCCC3)CC2)c(OC)c1 | -0.7 | -0.3 | 0.0 | -2.4 | -0.1 | 1.8
CCNC(=O)NC(=O)C(C)OC(=O)c1ccc(SC)cc1OC (stereo unspecified) | -2.1 | 0.0 | 0.0 | 1.6 | -6.7 | 3.6
CC(C)(C)c1nc(Sc2ccc([N+](=O)[O-])cn2)n[nH]1 | -1.1 | -0.1 | -0.4 | -0.5 | -1.1 | /
O=C(Nc1cccc(-n2cnnn2)c1)c1ccc(C(F)(F)F)cc1 | / | 0.0 | 0.0 | -7.4 | -5.8 | -3.6
Cc1ccc(-c2n[nH]c(=O)c3ccccc23)cc1S(=O)(=O)NCCN1CCOCC1 | 42.3* | 1.0 | 0.3 | / | -15.8 | 10.0
NC(=O)c1ccc(NC(=O)COC(=O)C2CCN(S(=O)(=O)c3cccs3)CC2)cc1 | 129.6* | -0.1 | -0.2 | -0.2 | -19.6 | /
COc1cccc(OC)c1C(=O)NNC(=O)c1ccc(F)cc1 | 68.0* | -3.2 | -0.7 | -0.7 | -10.5 | /
Cc1ccc(CC(=O)Nc2cccc(S(=O)(=O)N3CCOCC3)c2)cc1 | -2.7 | 0.2 | 3.0 | -3.0 | -12.5 | 0.3
CC1(c2ccc3c(c2)OCO3)NC(=O)N(CC(=O)Nc2ccccc2[N+](=O)[O-])C1=O (stereo unspecified) | 46.1* | -0.3 | 0.4 | -0.8 | -9.0 | /
O=C(NCC1CCCN(Cc2cccc(F)c2)C1)c1cccc2ccccc12 (stereo unspecified) | 68.0* | -0.4 | 0.4 | 0.0 | -3.4 | -2.1
c1ccc(-c2noc(CC3CCCCC3)n2)cc1 | 40.3* | -1.3 | 0.3 | -0.7 | -11.3 | -1.0
COc1ccc(-c2cc(C(=O)NN)[nH]n2)cc1 | -3.3 | 1.8 | -1.7 | -1.8 | 16.5 | 0.0
O=C(NCc1ccccc1)c1ncn[nH]1 | 111.8* | 1.2 | -0.3 | 0.2 | -2.7 | 4.9
COC(=O)c1ccccc1-c1ccc(/C=N/NC(=O)c2cc3ccccc3o2)o1 | -8.5 | 1.3 | 1.3 | -6.5 | -6.9 | 16.9
Cn1nc(C(=O)Oc2cc(=O)n(C)c3ccccc23)c2ccccc2c1=O | 36.3* | 3.0 | 0.3 | 1.1 | -7.4 | 2.6
COc1cc(OC)nc(Nc2nc(C(N)Cc3ccc(Cl)cc3)cs2)n1 (stereo unspecified) | / | / | -0.3 | / | / | /
C=CCNC(=S)NNC(=O)c1ccc(C)c(Cl)c1 | 67.4* | -0.6 | 0.1 | -0.6 | -13.2 | -15.6
COc1ccc(CN2CCC(Oc3ccc(C(=O)N4CCCC4)cc3)CC2)c(F)c1 | 127.7* | 3.0 | -0.4 | 0.1 | -4.8 | -2.5
Cn1c(-c2ccccc2)c(Sc2ccccc2)c2cc(-c3ccc4[nH]ccc4c3)ccc21 | / | / | 0.4 | / | / | /
COCCN1C[C@@H](CO)O[C@@H](n2cnc3c(NCCO)ncnc32)C1 | / | / | -0.1 | / | / | /
COc1ccc(CN2CCC(n3nccc3NC(=O)C3CC3)CC2)c(OC)c1OC | 71.3* | 0.8 | -0.1 | 0.2 | -15.3 | -5.6
CC1CCN(Cc2nnnn2CCCC(=O)NCCc2cnn(C)c2)CC1 | 113.2* | -1.9 | -0.7 | -2.7 | -18.1 | -3.8
SMILES | CAL PDZ FP-1 | CDK5 p35 inh | TbMetRS inhib | CAL PDZ FP-2 | PvdQ acylase | Dyrk1A ADPGlo
COc1ccc2[nH]c(=O)c(CN(C(=O)c3cccnc3)c3cc(C)ccc3C)cc2c1 | -2.6 | -1.3 | 1.0 | -2.7 | -12.4 | -6.4
O=C(CSc1ncc(-c2ccccc2)[nH]1)Nc1ccccc1 | -5.5 | 0.2 | 2.1 | -0.4 | -9.0 | -9.2
CC(C)(C)NC(=O)CCSc1nnc(-c2ccco2)o1 | 111.1* | -0.4 | 0.3 | 16.4 | -14.4 | -3.1
COC(=O)c1ccc(C(=O)N2CCCC(C)(C(=O)NS(=O)(=O)C3CC3)C2)cc1 (stereo unspecified) | / | / | -0.2 | / | / | /
COc1ccc(C2=CSC3=C(C(=O)c4cccc(S(=O)(=O)N(C)C)c4)CCN23)cc1 | 95.7* | -0.6 | 0.8 | / | -21.8 | 2.7
C[C@]12C=CC(=O)C=C1CC[C@@H]1C2=CC[C@]2(C)[C@@H](C(=O)CN3CCN(c4cc(N5CCCC5)nc(N5CCCC5)n4)CC3)CC[C@@H]12 | 20.8 | 0.6 | 0.0 | 0.2 | -4.0 | 60.5*
O=C(CSc1nc2nn(-c3ccccc3)c(=O)c-2c2n1CCCCC2)Nc1ccc(OC(F)F)cc1 | 126.6* | 0.5 | -0.3 | 4.7 | -6.0 | 3.9
CN(C)S(=O)(=O)c1ccc(NC(=O)Cn2nc(-c3ccc4c(c3)OCCO4)ccc2=O)cc1 | / | 0.7 | -0.5 | -1.3 | 3.2 | 5.0
O=C1c2ccccc2C(=O)c2c(Nc3ccc(CCO)cc3)ccc(O)c21 | -2.8 | -0.7 | -0.9 | / | -24.1 | 4.7
CCN1CCN(S(=O)(=O)CC2(C)C3CCC2(C)C(=O)C3Br)CC1 (stereo unspecified) | 41.1* | -0.4 | -0.5 | -0.4 | -6.7 | -0.1
Nn1c(SCC(=O)Nc2ccc(S(N)(=O)=O)cc2)nnc1-c1ccco1 | 36.6* | -0.1 | -0.2 | -0.8 | -10.9 | 1.6
Cc1cc(C)c2c(CN3CCC(C)CC3)cc(=O)oc2c1 | 80.0* | -0.4 | -1.2 | -1.2 | -16.3 | 3.0
CCOC(=O)[C@]12CCC=C1N(CCC1=CCCCC1)C(=O)[C@H](CC(=O)NCCCCc1ccccc1)C2 | / | / | -0.6 | / | / | /
O=C(Nc1nc2c(Cl)cccc2s1)c1ccc([N+](=O)[O-])o1 | -7.4 | 2.0 | -0.5 | / | -12.9 | 7.3
O=C(CSc1cc(Cl)ccc1Cl)NC1CCCc2ccccc21 (stereo unspecified) | -6.1 | 0.2 | -0.5 | -3.1 | 3.8 | -3.7
OC(COc1ccc(Br)cc1)Cn1ccnc1 (stereo unspecified) | 4.5 | 0.8 | 0.2 | -2.3 | -7.4 | -0.4
Cc1cc(C)c(S(=O)(=O)NCc2ccc3c(c2)OCO3)c(C)c1 | 69.3* | 0.3 | -1.0 | / | -9.2 | 3.4
O=C(NCc1cccs1)c1ccccc1 | -5.5 | -0.7 | -0.1 | -1.0 | -11.2 | -3.7
Cc1nonc1CN(C)C(=O)c1cc(COc2ccc(F)cc2Cl)on1 | -9.1 | 1.0 | 0.2 | -0.8 | 11.3 | -1.4
Cc1ccc(CS(=O)Cc2ccc(C(=O)NCC(C)c3ccccc3)o2)cc1 (stereo unspecified) | 82.4* | -0.7 | -0.3 | -0.8 | -15.2 | 3.9
Cc1ccc(S(=O)(=O)N2CCN(c3ccc(S(=O)(=O)N4CCOCC4)cn3)CC2)cc1 | -2.1 | -1.6 | -2.2 | -0.1 | 8.9 | -10.3
CCCCCCCCN1C(=O)[C@H](CC(=O)NCCc2ccccc2OC)C[C@@]2(C(=O)OC)CC(C)(C)CC=C12 | / | / | -0.5 | / | / | /
O=C(/C=C/c1ccc(Cl)cc1Cl)NCc1ccncc1 | -24.8 | 0.3 | 8.9* | -2.2 | -7.5 | /
NS(=O)(=O)c1cccc(NC(=O)CSc2nnc(C3CC3)n2C2CC2)c1 | -4.6 | 1.0 | -0.2 | -4.7 | -7.5 | -5.3
CC1(c2nnnn2Cc2ccccc2)CCC(=O)N1CCOc1ccccc1 (stereo unspecified) | / | / | -2.0 | / | / | /
O=C(CCSc1nnc(-c2ccco2)o1)Nc1ccccc1 | -6.5 | -0.7 | -0.4 | / | -13.1 | -2.0
